According to ChEMBL document CHEMBL4043132, “3-O-Substituted-3',4',5'-trimethoxyflavonols: Synthesis and cell-based evaluation as anti-prostate cancer agents” (Bioorg Med Chem, 2017):

Assays:
Format in all cases: functional, cell-based
PC-3 = assay: Antiproliferative activity against human PC3 cells after 3 days by WST-1 assay; details: PC-3, 72 h
Outline: (§1)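 Cells from ATCC; PC-3 and LNCaP grown in RPMI-1640 and DU145 in EMEM, each with 10% FBS and 1% penicillin/streptomycin, 37 °C, 5% CO2. Seeded 3,200 cells/well and exposed for 3 days to at least five doses, with DMSO as vehicle control. WST-1 reagent added for 3 h at 37 °C, absorbance read at 430 nm. IC50 taken from a linear inhibition plot; mean ± SD of three independent experiments.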

DU-145 = assay: Antiproliferative activity against human DU145 cells after 3 days by WST-1 assay; details: DU-145, 72 h; outline: as §1
LNCaP = assay: Antiproliferative activity against human LNCAP cells after 3 days by WST-1 assay; details: 72 h; outline: as §1

| Compound | IC50 (PC-3) [µM] | IC50 (DU-145) [µM] | IC50 (LNCaP) [µM] |
| --- | --- | --- | --- |
| CCN(CC)CCCOc1c(-c2cc(OC)c(OC)c(OC)c2)oc2ccccc2c1=O | 13.6 | > 50 | 37.6 |
| CCN(CC)CCCCOc1c(-c2cc(OC)c(OC)c(OC)c2)oc2ccccc2c1=O | 13.7 | 13.3 | 13.5 |
| CCCN(CCC)CCCOc1c(-c2cc(OC)c(OC)c(OC)c2)oc2ccccc2c1=O | 16.8 | > 50 | 17.9 |
| CCCCN(CCCC)CCCOc1c(-c2cc(OC)c(OC)c(OC)c2)oc2ccccc2c1=O | 7.1 | 15.7 | 9 |
| CCCCCN(CCCCC)CCCCCOc1c(-c2cc(OC)c(OC)c(OC)c2)oc2ccccc2c1=O | 9.6 | 11.7 | 7.9 |
| CCCC(C)Oc1c(-c2cc(OC)c(OC)c(OC)c2)oc2ccccc2c1=O (stereo not given) | 49.3 | > 50 | 15.1 |
| CCCCCOc1c(-c2cc(OC)c(OC)c(OC)c2)oc2ccccc2c1=O | 22.2 | > 50 | 15.4 |
| CCCCN(CCCC)CCCCOc1c(-c2cc(OC)c(OC)c(OC)c2)oc2ccccc2c1=O | 5.3 | 15.3 | 7.8 |
| CCCCCCOc1c(-c2cc(OC)c(OC)c(OC)c2)oc2ccccc2c1=O | 29.2 | > 50 | 19.6 |
| O=c1c(O)c(-c2ccc(O)c(O)c2)oc2cc(O)cc(O)c12 [QUERCETIN] | > 100 | > 100 | – |
| COc1cc(-c2oc3ccccc3c(=O)c2OC)cc(OC)c1OC | 19.1 | > 50 | 24.7 |
| CCN(CC)CCCCCOc1c(-c2cc(OC)c(OC)c(OC)c2)oc2ccccc2c1=O | 6.6 | 33.4 | 10 |
